Assay results taken from ChEMBL document CHEMBL3856186, “Partial Activation and Inhibition of TRPV1 Channels by Evodiamine and Rutaecarpine, Two Major Components of the Fruits of Evodia rutaecarpa” (J Nat Prod, 2016).
Active and inactive are the calls of the source. No cut-off for these calls is given here.

Columns and labels:
Format in all cases: cell-based
[1] = molecular target: Transient receptor potential cation channel subfamily V member 1 (Rattus norvegicus) (UniProt O35433); assay: Agonist activity at rat TRPV1 channel expressed in HEK293 cells assessed as induction of inward current at 50 uM and -60 mV holding potential by whole-cell patch-clamp method
Chain of Transient receptor potential cation channel subfamily V member 1 (Rattus norvegicus) (O35433 whole entry): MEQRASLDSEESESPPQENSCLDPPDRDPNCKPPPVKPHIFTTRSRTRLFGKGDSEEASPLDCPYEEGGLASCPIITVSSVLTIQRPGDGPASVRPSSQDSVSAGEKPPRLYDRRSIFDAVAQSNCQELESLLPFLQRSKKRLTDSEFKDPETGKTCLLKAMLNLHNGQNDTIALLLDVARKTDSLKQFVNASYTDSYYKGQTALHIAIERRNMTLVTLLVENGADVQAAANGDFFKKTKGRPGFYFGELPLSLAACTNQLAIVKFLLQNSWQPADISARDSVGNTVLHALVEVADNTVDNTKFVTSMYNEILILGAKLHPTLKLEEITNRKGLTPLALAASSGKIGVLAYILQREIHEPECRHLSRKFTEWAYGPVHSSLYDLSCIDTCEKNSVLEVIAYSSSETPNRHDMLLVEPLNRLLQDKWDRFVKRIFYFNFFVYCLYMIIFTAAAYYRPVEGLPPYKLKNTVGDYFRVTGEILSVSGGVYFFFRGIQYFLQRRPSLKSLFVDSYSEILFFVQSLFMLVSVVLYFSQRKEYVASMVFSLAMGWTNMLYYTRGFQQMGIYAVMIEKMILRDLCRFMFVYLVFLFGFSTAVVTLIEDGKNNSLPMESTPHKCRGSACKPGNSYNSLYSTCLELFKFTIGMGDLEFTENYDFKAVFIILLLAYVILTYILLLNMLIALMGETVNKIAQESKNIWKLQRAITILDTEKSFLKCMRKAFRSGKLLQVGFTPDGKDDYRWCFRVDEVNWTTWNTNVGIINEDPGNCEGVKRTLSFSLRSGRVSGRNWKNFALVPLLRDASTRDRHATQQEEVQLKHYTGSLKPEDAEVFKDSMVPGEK
How it was run: (§1)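 Rat TRPV1 cDNA and an EGFP reporter were cotransfected into HEK293 cells, with recording 1 day later. Whole-cell voltage clamp was run at room temperature (~25 °C) in standard bath (2 mM CaCl2, pH 7.4) with a KCl/MgATP/EGTA pipette solution. Steps from −100 to +100 mV (100 ms) gave I–V curves. Agonist was applied until desensitization, and peak current was scored. EC50 came from a sigmoidal fit.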

[2] = molecular target: Transient receptor potential cation channel subfamily V member 1 (Rattus norvegicus) (UniProt O35433); assay: Agonist activity at rat TRPV1 channel expressed in HEK293 cells assessed as outward rectifying current at 50 uM and -60 mV holding potential by whole-cell patch-clamp method; how it was run: as §1
[3] = molecular target: Transient receptor potential cation channel subfamily V member 1 (Rattus norvegicus) (UniProt O35433); assay: Agonist activity at rat TRPV1 channel expressed in HEK293 cells assessed as reversal potential at 50 uM and -60 mV holding potential by whole-cell patch-clamp method; how it was run: as §1
[4] = molecular target: Transient receptor potential cation channel subfamily V member 1 (Rattus norvegicus, UniProt O35433); assay: Agonist activity at rat TRPV1 channel expressed in HEK293 cells assessed as induction of channel current at -60 mV holding potential by whole-cell patch-clamp method; how it was run: as §1
Chain of Transient receptor potential cation channel subfamily V member 1 (O35433 whole entry): as above

[5] = molecular target: Transient receptor potential cation channel subfamily V member 1 (Rattus norvegicus) (UniProt O35433); assay: Partial antagonist activity at rat TRPV1 expressed in HEK293 cells assessed as inhibition of proton-induced channel current at 1 or 50 uM and -60 mV holding potential pretreated for 60 secs prior to proton-challenge by whole-cell patch clamp method (reference value: 185.1 +/- 38.6 pA/pF)
How it was run: (§2)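 Proton-activated currents were recorded in rat TRPV1-expressing HEK293 cells held at −60 mV in whole-cell mode, with bath buffered to pH 6 with 10 mM MES, at ~25 °C. Peak current amplitude was the read-out.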

[6] = molecular target: Transient receptor potential cation channel subfamily V member 1 (Rattus norvegicus) (UniProt O35433); assay: Partial antagonist activity at rat TRPV1 expressed in HEK293 cells assessed as inhibition of proton-induced channel current at 2 uM at -60 mV holding potential co-treated with proton by whole-cell patch clamp method; how it was run: as §2
[7] = molecular target: Transient receptor potential cation channel subfamily V member 1 (Rattus norvegicus) (UniProt O35433); assay: Agonist activity at rat TRPV1 channel expressed in HEK293 cells assessed as induction of maximum channel current at 50 uM at -60 mV holding potential by whole-cell patch-clamp method; how it was run: as §1

For O=c1c2ccccc2nc2n1CCc1c-2[nH]c2ccccc12 [RUTAECARPINE], the Activity [1] was “Active”, the Activity [2] was “Active” and the Activity [3] was 0 mV. For the same compound, the EC50 [4] was 2060 nM, the Activity [5] was -157 pA/pF and the Activity [6] was -200 pA/pF. The Activity [7] was -55 pA/pF.
